Test results taken from ChEMBL document CHEMBL1153763, “Discovering a new analogue of thalidomide which may be used as a potent modulator of TNF-alpha production” (Eur J Med Chem, 2009).

The compounds below were run on HT-29 (assay: Cytotoxicity against human HT-29 cells by MTT assay). Conditions: not given.
Assay type: functional, cell-based

SMILES | IC50 [µM]
CN(C)CCN1C(=O)CCC(N2C(=O)c3ccc4ccccc4c3C2=O)C1=O (centres undefined) | > 50
O=C1CCC(N2C(=O)c3cc4ccccc4cc3C2=O)C(=O)N1 (centres undefined) | > 50
O=C1CCC(N2C(=O)c3ccc4ccccc4c3C2=O)C(=O)N1 (centres undefined) | > 50
O=C1CCC(N2C(=O)C(c3ccccc3)=C(c3ccccc3)C2=O)C(=O)N1 (centres undefined) | > 50
NC(=O)CCC(C(=O)O)N1C(=O)C(c2ccccc2)=C(c2ccccc2)C1=O (centres undefined) | > 50
O=C1CCC(n2c(=O)c3cc4c(=O)n(C5CCC(=O)NC5=O)c(=O)c4cc3c2=O)C(=O)N1 (centres undefined) | > 50
CN(C)CCN1C(=O)CCC(N2C(=O)C(c3ccccc3)=C(c3ccccc3)C2=O)C1=O (centres undefined) | > 50
NC(=O)CCC(C(=O)O)N1C(=O)c2cccc3cccc(c23)C1=O (centres undefined) | > 50
NC(=O)CCC(C(=O)O)N1C(=O)c2cccc3cc([N+](=O)[O-])cc(c23)C1=O (centres undefined) | > 50
NC(=O)CCC(C(=O)O)N1C(=O)c2cccc3cc(N)cc(c23)C1=O (centres undefined) | > 50
O=C1CCC(N2C(=O)c3cccc4cccc(c34)C2=O)C(=O)N1 (centres undefined) | > 50
O=C1CCC(N2C(=O)c3ccccc3C2=O)C(=O)N1 (centres undefined) [THALIDOMIDE] | > 50

What follows are compounds tested on DLD-1 (assay: Cytotoxicity against human DLD1 cells by MTT assay). Conditions: not given.
Assay type: functional, cell-based

SMILES | IC50 [µM]
CN(C)CCN1C(=O)CCC(N2C(=O)c3ccc4ccccc4c3C2=O)C1=O (centres undefined) | > 50
O=C1CCC(N2C(=O)c3cc4ccccc4cc3C2=O)C(=O)N1 (centres undefined) | > 50
O=C1CCC(N2C(=O)c3ccc4ccccc4c3C2=O)C(=O)N1 (centres undefined) | > 50
O=C1CCC(N2C(=O)C(c3ccccc3)=C(c3ccccc3)C2=O)C(=O)N1 (centres undefined) | > 50
NC(=O)CCC(C(=O)O)N1C(=O)C(c2ccccc2)=C(c2ccccc2)C1=O (centres undefined) | > 50
O=C1CCC(n2c(=O)c3cc4c(=O)n(C5CCC(=O)NC5=O)c(=O)c4cc3c2=O)C(=O)N1 (centres undefined) | > 50
CN(C)CCN1C(=O)CCC(N2C(=O)C(c3ccccc3)=C(c3ccccc3)C2=O)C1=O (centres undefined) | > 50
NC(=O)CCC(C(=O)O)N1C(=O)c2cccc3cccc(c23)C1=O (centres undefined) | > 50
NC(=O)CCC(C(=O)O)N1C(=O)c2cccc3cc([N+](=O)[O-])cc(c23)C1=O (centres undefined) | > 50
NC(=O)CCC(C(=O)O)N1C(=O)c2cccc3cc(N)cc(c23)C1=O (centres undefined) | > 50
O=C1CCC(N2C(=O)c3cccc4cccc(c34)C2=O)C(=O)N1 (centres undefined) | > 50
O=C1CCC(N2C(=O)c3ccccc3C2=O)C(=O)N1 (centres undefined) [THALIDOMIDE] | > 50

What follows are compounds tested on HL-60 (assay: Inhibition of okadaic acid-induced TNFalpha production in human HL60 cells at 30 uM after 16 hrs by ELISA relative to control). Conditions: HL-60, 16 h, values are per cent of control.
Assay type: functional
Outline: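 HL-60 cells in RPMI 1640 with 10% fetal bovine serum, 2 mM L-glutamine and penicillin/streptomycin, 37 °C, 5% CO2. Exponential cells (5×10^5 cells/mL) given 50 nM okadaic acid plus compound (30 µM) for 16 h. Cell number and morphology checked microscopically. Supernatant TNF-α measured by human TNF-α ELISA, expressed as % of okadaic acid-only treatment (100%). At least three experiments, triplicate means.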

SMILES | response, % of control at 30 µM [%]
CN(C)CCN1C(=O)CCC(N2C(=O)c3ccc4ccccc4c3C2=O)C1=O (centres undefined) | 59
O=C1CCC(N2C(=O)c3cc4ccccc4cc3C2=O)C(=O)N1 (centres undefined) | 138
O=C1CCC(N2C(=O)c3ccc4ccccc4c3C2=O)C(=O)N1 (centres undefined) | 78
O=C1CCC(N2C(=O)C(c3ccccc3)=C(c3ccccc3)C2=O)C(=O)N1 (centres undefined) | 47
NC(=O)CCC(C(=O)O)N1C(=O)C(c2ccccc2)=C(c2ccccc2)C1=O (centres undefined) | 66
O=C1CCC(n2c(=O)c3cc4c(=O)n(C5CCC(=O)NC5=O)c(=O)c4cc3c2=O)C(=O)N1 (centres undefined) | 34
CN(C)CCN1C(=O)CCC(N2C(=O)C(c3ccccc3)=C(c3ccccc3)C2=O)C1=O (centres undefined) | 6
NC(=O)CCC(C(=O)O)N1C(=O)c2cccc3cccc(c23)C1=O (centres undefined) | 55
NC(=O)CCC(C(=O)O)N1C(=O)c2cccc3cc([N+](=O)[O-])cc(c23)C1=O (centres undefined) | 51
NC(=O)CCC(C(=O)O)N1C(=O)c2cccc3cc(N)cc(c23)C1=O (centres undefined) | 49
O=C1CCC(N2C(=O)c3cccc4cccc(c34)C2=O)C(=O)N1 (centres undefined) | 49
O=C1CCC(N2C(=O)c3ccccc3C2=O)C(=O)N1 (centres undefined) [THALIDOMIDE] | 53

Each compound was assayed on HL-60 (assay: Enhancement of 12-O-tetradecanoylphorbol-13-acetate-induced TNFalpha production in human HL60 cell at 30 uM after 16 hrs by ELISA relative to control). Conditions: not given.
Assay type: functional
Outline: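 HL-60 cells in RPMI 1640 with 10% fetal bovine serum, 2 mM L-glutamine and penicillin/streptomycin, 37 °C, 5% CO2. Exponential cells (5×10^5 cells/mL) co-treated with 10 nM TPA plus compound (30 µM) for 16 h. Cell number and morphology checked microscopically. Supernatant TNF-α measured by human TNF-α ELISA, expressed as % of TPA-only treatment (100%). At least three experiments, triplicate means.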

SMILES | Activity [%]
CN(C)CCN1C(=O)CCC(N2C(=O)c3ccc4ccccc4c3C2=O)C1=O (centres undefined) | 105
O=C1CCC(N2C(=O)c3cc4ccccc4cc3C2=O)C(=O)N1 (centres undefined) | 166
O=C1CCC(N2C(=O)c3ccc4ccccc4c3C2=O)C(=O)N1 (centres undefined) | 161
O=C1CCC(N2C(=O)C(c3ccccc3)=C(c3ccccc3)C2=O)C(=O)N1 (centres undefined) | 147
NC(=O)CCC(C(=O)O)N1C(=O)C(c2ccccc2)=C(c2ccccc2)C1=O (centres undefined) | 146
O=C1CCC(n2c(=O)c3cc4c(=O)n(C5CCC(=O)NC5=O)c(=O)c4cc3c2=O)C(=O)N1 (centres undefined) | 294
CN(C)CCN1C(=O)CCC(N2C(=O)C(c3ccccc3)=C(c3ccccc3)C2=O)C1=O (centres undefined) | 672
NC(=O)CCC(C(=O)O)N1C(=O)c2cccc3cccc(c23)C1=O (centres undefined) | 116
NC(=O)CCC(C(=O)O)N1C(=O)c2cccc3cc([N+](=O)[O-])cc(c23)C1=O (centres undefined) | 86
NC(=O)CCC(C(=O)O)N1C(=O)c2cccc3cc(N)cc(c23)C1=O (centres undefined) | 140
O=C1CCC(N2C(=O)c3cccc4cccc(c34)C2=O)C(=O)N1 (centres undefined) | 158
O=C1CCC(N2C(=O)c3ccccc3C2=O)C(=O)N1 (centres undefined) [THALIDOMIDE] | 164

The compounds below were run on ST486 (assay: Cytotoxicity against human ST486 cells by MTT assay). Conditions: not given.
Assay type: functional, cell-based

SMILES | IC50 [µM]
CN(C)CCN1C(=O)CCC(N2C(=O)c3ccc4ccccc4c3C2=O)C1=O (centres undefined) | > 50
O=C1CCC(N2C(=O)c3cc4ccccc4cc3C2=O)C(=O)N1 (centres undefined) | > 50
O=C1CCC(N2C(=O)c3ccc4ccccc4c3C2=O)C(=O)N1 (centres undefined) | > 50
O=C1CCC(N2C(=O)C(c3ccccc3)=C(c3ccccc3)C2=O)C(=O)N1 (centres undefined) | > 50
NC(=O)CCC(C(=O)O)N1C(=O)C(c2ccccc2)=C(c2ccccc2)C1=O (centres undefined) | > 50
O=C1CCC(n2c(=O)c3cc4c(=O)n(C5CCC(=O)NC5=O)c(=O)c4cc3c2=O)C(=O)N1 (centres undefined) | > 50
CN(C)CCN1C(=O)CCC(N2C(=O)C(c3ccccc3)=C(c3ccccc3)C2=O)C1=O (centres undefined) | > 50
NC(=O)CCC(C(=O)O)N1C(=O)c2cccc3cccc(c23)C1=O (centres undefined) | > 50
NC(=O)CCC(C(=O)O)N1C(=O)c2cccc3cc([N+](=O)[O-])cc(c23)C1=O (centres undefined) | > 50
NC(=O)CCC(C(=O)O)N1C(=O)c2cccc3cc(N)cc(c23)C1=O (centres undefined) | > 50
O=C1CCC(N2C(=O)c3cccc4cccc(c34)C2=O)C(=O)N1 (centres undefined) | > 50
O=C1CCC(N2C(=O)c3ccccc3C2=O)C(=O)N1 (centres undefined) [THALIDOMIDE] | > 50

What follows are compounds tested on HL-60 (assay: Cytotoxicity against human HL60 cells by MTT assay). Conditions: not given.
Assay type: functional, cell-based

SMILES | IC50 [µM]
CN(C)CCN1C(=O)CCC(N2C(=O)c3ccc4ccccc4c3C2=O)C1=O (centres undefined) | > 50
O=C1CCC(N2C(=O)c3cc4ccccc4cc3C2=O)C(=O)N1 (centres undefined) | > 50
O=C1CCC(N2C(=O)c3ccc4ccccc4c3C2=O)C(=O)N1 (centres undefined) | > 50
O=C1CCC(N2C(=O)C(c3ccccc3)=C(c3ccccc3)C2=O)C(=O)N1 (centres undefined) | > 50
NC(=O)CCC(C(=O)O)N1C(=O)C(c2ccccc2)=C(c2ccccc2)C1=O (centres undefined) | > 50
O=C1CCC(n2c(=O)c3cc4c(=O)n(C5CCC(=O)NC5=O)c(=O)c4cc3c2=O)C(=O)N1 (centres undefined) | > 50
CN(C)CCN1C(=O)CCC(N2C(=O)C(c3ccccc3)=C(c3ccccc3)C2=O)C1=O (centres undefined) | > 50
NC(=O)CCC(C(=O)O)N1C(=O)c2cccc3cccc(c23)C1=O (centres undefined) | > 50
NC(=O)CCC(C(=O)O)N1C(=O)c2cccc3cc([N+](=O)[O-])cc(c23)C1=O (centres undefined) | > 50
NC(=O)CCC(C(=O)O)N1C(=O)c2cccc3cc(N)cc(c23)C1=O (centres undefined) | > 50
O=C1CCC(N2C(=O)c3cccc4cccc(c34)C2=O)C(=O)N1 (centres undefined) | > 50
O=C1CCC(N2C(=O)c3ccccc3C2=O)C(=O)N1 (centres undefined) [THALIDOMIDE] | > 50

Each compound was assayed on HUVEC (assay: Cytotoxicity against HUVEC by MTT assay). Conditions: Homo sapiens.
Assay type: cell-based

SMILES | IC50 [µM]
CN(C)CCN1C(=O)CCC(N2C(=O)c3ccc4ccccc4c3C2=O)C1=O (centres undefined) | > 50
O=C1CCC(N2C(=O)c3cc4ccccc4cc3C2=O)C(=O)N1 (centres undefined) | > 50
O=C1CCC(N2C(=O)c3ccc4ccccc4c3C2=O)C(=O)N1 (centres undefined) | > 50
O=C1CCC(N2C(=O)C(c3ccccc3)=C(c3ccccc3)C2=O)C(=O)N1 (centres undefined) | > 50
NC(=O)CCC(C(=O)O)N1C(=O)C(c2ccccc2)=C(c2ccccc2)C1=O (centres undefined) | > 50
O=C1CCC(n2c(=O)c3cc4c(=O)n(C5CCC(=O)NC5=O)c(=O)c4cc3c2=O)C(=O)N1 (centres undefined) | > 50
CN(C)CCN1C(=O)CCC(N2C(=O)C(c3ccccc3)=C(c3ccccc3)C2=O)C1=O (centres undefined) | > 50
NC(=O)CCC(C(=O)O)N1C(=O)c2cccc3cccc(c23)C1=O (centres undefined) | > 50
NC(=O)CCC(C(=O)O)N1C(=O)c2cccc3cc([N+](=O)[O-])cc(c23)C1=O (centres undefined) | > 50
NC(=O)CCC(C(=O)O)N1C(=O)c2cccc3cc(N)cc(c23)C1=O (centres undefined) | > 50
O=C1CCC(N2C(=O)c3cccc4cccc(c34)C2=O)C(=O)N1 (centres undefined) | > 50
O=C1CCC(N2C(=O)c3ccccc3C2=O)C(=O)N1 (centres undefined) [THALIDOMIDE] | > 50
